Results as given in ChEMBL document CHEMBL4354843, “Structure-Based Design of a Potent and Selective Covalent Inhibitor for SRC Kinase That Targets a P-Loop Cysteine” (J Med Chem, 2020).

Assays:
[1] = target: Tyrosine-protein kinase Fer (Homo sapiens) (UniProt P16591); experiment: Binding affinity to wild-type human partial length FER (S542 to T822 residues) expressed in bacterial expression system assessed as residual binding level at 1 uM by Kinomescan method relative to control
[2] = target: Atypical kinase COQ8B, mitochondrial (Homo sapiens) (UniProt Q96D53); experiment: Binding affinity to wild-type human full length ADCK4 (M1 to S544 residues) expressed in bacterial expression system assessed as residual binding level at 1 uM by Kinomescan method relative to control
In short: (§1)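 Active-site-directed KinomeScan competition binding panel covering 468 kinases, compound tested at 1 μM. Each readout is the kinase signal remaining with compound, expressed as a percentage of the DMSO control. […]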

[3] = target: Mitogen-activated protein kinase kinase kinase 7 (Homo sapiens) (UniProt O43318); experiment: Binding affinity to wild-type human partial length TAK1 (M1 to Q303 residues) expressed in mammalian expression system assessed as residual binding level at 1 uM by Kinomescan method relative to control
In short: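 Active site-directed competition binding panel (KinomeScan, 468 kinases). Test compound at 1 μM. Read-out is kinase binding remaining versus DMSO control, expressed as percent of control. Scores above 35% are treated as weak binding.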

[4] = target: Serine/threonine-protein kinase Nek10 (Homo sapiens) (UniProt Q6ZWH5); experiment: Binding affinity to wild-type human partial length NEK10 (L488 to R809 residues) expressed in mammalian expression system assessed as residual binding level at 1 uM by Kinomescan method relative to control
[5] = target: Inhibitor of nuclear factor kappa-B kinase subunit epsilon (Homo sapiens) (UniProt Q14164); experiment: Binding affinity to wild-type human full length IKK-epsilon (M1 to V716 residues) expressed in mammalian expression system assessed as residual binding level at 1 uM by Kinomescan method relative to control; in short: as §1
[6] = target: Cytoplasmic tyrosine-protein kinase BMX (Homo sapiens) (UniProt P51813); experiment: Binding affinity to wild-type human full length BMX (M1 to H675 residues) expressed in bacterial expression system assessed as residual binding level at 1 uM by Kinomescan method relative to control
Chain of Cytoplasmic tyrosine-protein kinase BMX (Homo sapiens) (P51813 whole entry, the tested form may be a part): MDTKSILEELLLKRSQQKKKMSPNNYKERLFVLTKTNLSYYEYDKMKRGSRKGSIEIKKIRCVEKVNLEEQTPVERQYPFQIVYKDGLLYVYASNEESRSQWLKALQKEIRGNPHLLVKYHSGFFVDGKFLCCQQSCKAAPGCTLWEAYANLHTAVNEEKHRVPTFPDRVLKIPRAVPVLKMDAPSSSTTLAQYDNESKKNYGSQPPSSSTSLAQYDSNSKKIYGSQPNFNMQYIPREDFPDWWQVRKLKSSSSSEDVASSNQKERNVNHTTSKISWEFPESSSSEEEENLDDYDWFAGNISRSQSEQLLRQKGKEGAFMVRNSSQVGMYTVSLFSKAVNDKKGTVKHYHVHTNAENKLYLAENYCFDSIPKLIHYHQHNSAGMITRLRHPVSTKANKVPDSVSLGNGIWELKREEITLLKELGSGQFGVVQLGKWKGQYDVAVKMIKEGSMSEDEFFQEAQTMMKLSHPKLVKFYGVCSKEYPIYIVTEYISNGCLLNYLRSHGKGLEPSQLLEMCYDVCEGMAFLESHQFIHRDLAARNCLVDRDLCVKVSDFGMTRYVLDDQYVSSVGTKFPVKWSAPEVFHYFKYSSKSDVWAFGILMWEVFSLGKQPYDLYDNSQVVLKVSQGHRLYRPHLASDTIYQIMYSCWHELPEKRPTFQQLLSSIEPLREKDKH
In short: (§2)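 KinomeScan, an active site-directed competition binding panel of 468 kinases. The test compound was at 1 μM. The readout is remaining kinase binding as a percentage of the DMSO control. Scores above 35% were treated as weak binding and not listed.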

[7] = target: Serine/threonine-protein kinase PAK 1 (Homo sapiens) (UniProt Q13153); experiment: Binding affinity to wild-type human partial length PAK1 (S149 to H545 residues) expressed in bacterial expression system assessed as residual binding level at 1 uM by Kinomescan method relative to control
Chain of Serine/threonine-protein kinase PAK 1 (Homo sapiens) (Q13153 whole entry, the tested form may be a part, canonical isoform): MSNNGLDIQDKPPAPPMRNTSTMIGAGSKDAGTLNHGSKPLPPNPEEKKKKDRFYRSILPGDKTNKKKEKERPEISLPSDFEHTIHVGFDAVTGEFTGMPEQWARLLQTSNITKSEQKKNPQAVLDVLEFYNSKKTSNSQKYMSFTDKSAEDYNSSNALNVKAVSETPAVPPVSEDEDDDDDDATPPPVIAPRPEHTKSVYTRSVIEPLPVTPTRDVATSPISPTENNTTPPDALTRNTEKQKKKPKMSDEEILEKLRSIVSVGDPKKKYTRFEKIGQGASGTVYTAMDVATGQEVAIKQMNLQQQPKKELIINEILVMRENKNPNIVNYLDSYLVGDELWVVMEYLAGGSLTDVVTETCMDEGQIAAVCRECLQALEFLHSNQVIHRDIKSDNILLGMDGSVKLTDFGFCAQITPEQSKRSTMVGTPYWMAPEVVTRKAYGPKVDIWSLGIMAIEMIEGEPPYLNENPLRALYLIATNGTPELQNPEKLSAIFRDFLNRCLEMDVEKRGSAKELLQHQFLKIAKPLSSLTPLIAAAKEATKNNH

[8] = tested on: Phosphatidylinositol 4,5-bisphosphate 3-kinase catalytic subunit alpha isoform (Homo sapiens), P42336 [Q546K]; experiment: Binding affinity to human partial length PIK3CA Q546K mutant (R108 to N1068 residues) expressed in mammalian expression system assessed as residual binding level at 1 uM by Kinomescan method relative to control
In short: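 KinomeScan active site-directed competition binding panel (468 kinases), compound tested at 1 μM. Result expressed as remaining kinase signal versus DMSO control (percent of control).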

[9] = target: Serine/threonine-protein kinase mTOR (Homo sapiens) (UniProt P42345); experiment: Binding affinity to wild-type human partial length MTOR (L1382 to W2549 residues) expressed in mammalian expression system assessed as residual binding level at 1 uM by Kinomescan method relative to control
In short: (§3)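 Active-site-directed competition binding panel of 468 kinases (KinomeScan), compound at 1 μM. The read-out is kinase remaining bound, given as a percentage of the DMSO control. […]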

[10] = target: Protein kinase C epsilon type (Homo sapiens) (UniProt Q02156); experiment: Binding affinity to wild-type human partial length PRKCE (A378 to P737 residues) expressed in mammalian expression system assessed as residual binding level at 1 uM by Kinomescan method relative to control
[11] = target: Serine/threonine-protein kinase BRSK1 (Homo sapiens) (UniProt Q8TDC3); experiment: Binding affinity to wild-type human partial length BRSK1 (M1 to E754 residues) expressed in bacterial expression system assessed as residual binding level at 1 uM by Kinomescan method relative to control
Chain of Serine/threonine-protein kinase BRSK1 (Homo sapiens) (Q8TDC3 whole entry, the tested form may be a part): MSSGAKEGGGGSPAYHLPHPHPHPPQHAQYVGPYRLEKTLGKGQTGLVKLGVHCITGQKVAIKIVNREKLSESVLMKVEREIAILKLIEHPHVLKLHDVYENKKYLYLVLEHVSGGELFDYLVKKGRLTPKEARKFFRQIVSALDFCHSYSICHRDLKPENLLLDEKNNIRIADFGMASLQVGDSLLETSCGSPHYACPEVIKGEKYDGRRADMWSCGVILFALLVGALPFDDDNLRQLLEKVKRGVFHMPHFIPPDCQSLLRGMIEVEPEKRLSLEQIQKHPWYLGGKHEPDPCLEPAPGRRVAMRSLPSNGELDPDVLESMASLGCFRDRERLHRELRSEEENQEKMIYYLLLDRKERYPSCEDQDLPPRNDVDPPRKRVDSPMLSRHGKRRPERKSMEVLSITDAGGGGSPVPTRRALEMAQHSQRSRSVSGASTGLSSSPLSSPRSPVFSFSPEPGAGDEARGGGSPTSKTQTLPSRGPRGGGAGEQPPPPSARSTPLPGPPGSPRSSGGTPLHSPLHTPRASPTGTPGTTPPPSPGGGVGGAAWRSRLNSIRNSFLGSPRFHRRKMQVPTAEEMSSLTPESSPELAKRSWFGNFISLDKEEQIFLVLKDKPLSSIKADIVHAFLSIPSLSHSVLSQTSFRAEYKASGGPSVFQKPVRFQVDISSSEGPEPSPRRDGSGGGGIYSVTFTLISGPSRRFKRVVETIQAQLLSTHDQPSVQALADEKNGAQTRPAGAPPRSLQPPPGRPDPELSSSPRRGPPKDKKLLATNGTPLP

[12] = target: Serine/threonine-protein kinase 24 (Homo sapiens) (UniProt Q9Y6E0); experiment: Binding affinity to wild-type human partial length MST3 (A30 to S311 residues) expressed in bacterial expression system assessed as residual binding level at 1 uM by Kinomescan method relative to control
[13] = target: Aurora kinase C (Homo sapiens) (UniProt Q9UQB9); experiment: Binding affinity to wild-type human full length AURKC (M1 to S275 residues) expressed in bacterial expression system assessed as residual binding level at 1 uM by Kinomescan method relative to control; in short: as §2
[14] = target: Tyrosine-protein kinase Lyn (Homo sapiens) (UniProt P07948); experiment: Binding affinity to wild-type human partial length LYN (C219 to Q511 residues) expressed in bacterial expression system assessed as residual binding level at 1 uM by Kinomescan method relative to control; in short: as §3
Chain of Tyrosine-protein kinase Lyn (Homo sapiens) (P07948 2-512 limits assumed): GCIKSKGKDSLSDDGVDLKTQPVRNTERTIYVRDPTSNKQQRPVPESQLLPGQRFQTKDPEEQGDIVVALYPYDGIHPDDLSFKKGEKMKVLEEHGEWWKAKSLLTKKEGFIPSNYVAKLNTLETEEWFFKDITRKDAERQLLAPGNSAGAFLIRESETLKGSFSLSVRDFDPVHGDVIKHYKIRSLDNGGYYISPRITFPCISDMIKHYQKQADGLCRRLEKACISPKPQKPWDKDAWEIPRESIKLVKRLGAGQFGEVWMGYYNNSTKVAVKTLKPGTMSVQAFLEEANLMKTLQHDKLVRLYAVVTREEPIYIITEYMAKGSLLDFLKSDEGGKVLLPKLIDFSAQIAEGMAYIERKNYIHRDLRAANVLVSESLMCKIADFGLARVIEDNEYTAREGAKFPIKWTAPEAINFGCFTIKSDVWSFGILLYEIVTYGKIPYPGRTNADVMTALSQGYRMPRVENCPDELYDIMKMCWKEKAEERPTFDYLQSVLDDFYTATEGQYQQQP

[15] = target: Tyrosine-protein kinase Fgr (Homo sapiens) (UniProt P09769); experiment: Binding affinity to wild-type human partial length FGR (L233 to T529 residues) expressed in bacterial expression system assessed as residual binding level at 1 uM by Kinomescan method relative to control; in short: as §3
Chain of Tyrosine-protein kinase Fgr (Homo sapiens) (P09769 2-529 limits assumed): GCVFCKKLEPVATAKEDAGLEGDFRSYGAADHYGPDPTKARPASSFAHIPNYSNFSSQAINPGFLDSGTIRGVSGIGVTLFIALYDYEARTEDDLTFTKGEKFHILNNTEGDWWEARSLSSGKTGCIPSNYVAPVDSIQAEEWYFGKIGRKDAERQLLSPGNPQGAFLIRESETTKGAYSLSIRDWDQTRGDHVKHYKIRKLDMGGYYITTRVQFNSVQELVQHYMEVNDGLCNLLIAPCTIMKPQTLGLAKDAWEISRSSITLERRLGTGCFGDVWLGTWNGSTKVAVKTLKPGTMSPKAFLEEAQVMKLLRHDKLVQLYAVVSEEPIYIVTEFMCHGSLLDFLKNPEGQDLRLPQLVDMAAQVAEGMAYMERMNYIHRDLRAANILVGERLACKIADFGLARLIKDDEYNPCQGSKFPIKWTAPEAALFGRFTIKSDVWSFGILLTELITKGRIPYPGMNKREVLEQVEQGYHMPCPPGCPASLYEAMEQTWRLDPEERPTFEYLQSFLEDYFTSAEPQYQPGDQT

[16] = target: Activin receptor type-1B (Homo sapiens) (UniProt P36896); experiment: Binding affinity to wild-type human ACVR1B (S187 to I505 residues) expressed in bacterial expression system assessed as residual binding level at 1 uM by Kinomescan method relative to control; in short: as §2
[17] = target: Serine/threonine-protein kinase ULK2 (Homo sapiens) (UniProt Q8IYT8); experiment: Binding affinity to wild-type human partial length ULK2 (M1 to S301 residues) expressed in mammalian expression system assessed as residual binding level at 1 uM by Kinomescan method relative to control
Chain of Serine/threonine-protein kinase ULK2 (Homo sapiens) (Q8IYT8 whole entry, the tested form may be a part): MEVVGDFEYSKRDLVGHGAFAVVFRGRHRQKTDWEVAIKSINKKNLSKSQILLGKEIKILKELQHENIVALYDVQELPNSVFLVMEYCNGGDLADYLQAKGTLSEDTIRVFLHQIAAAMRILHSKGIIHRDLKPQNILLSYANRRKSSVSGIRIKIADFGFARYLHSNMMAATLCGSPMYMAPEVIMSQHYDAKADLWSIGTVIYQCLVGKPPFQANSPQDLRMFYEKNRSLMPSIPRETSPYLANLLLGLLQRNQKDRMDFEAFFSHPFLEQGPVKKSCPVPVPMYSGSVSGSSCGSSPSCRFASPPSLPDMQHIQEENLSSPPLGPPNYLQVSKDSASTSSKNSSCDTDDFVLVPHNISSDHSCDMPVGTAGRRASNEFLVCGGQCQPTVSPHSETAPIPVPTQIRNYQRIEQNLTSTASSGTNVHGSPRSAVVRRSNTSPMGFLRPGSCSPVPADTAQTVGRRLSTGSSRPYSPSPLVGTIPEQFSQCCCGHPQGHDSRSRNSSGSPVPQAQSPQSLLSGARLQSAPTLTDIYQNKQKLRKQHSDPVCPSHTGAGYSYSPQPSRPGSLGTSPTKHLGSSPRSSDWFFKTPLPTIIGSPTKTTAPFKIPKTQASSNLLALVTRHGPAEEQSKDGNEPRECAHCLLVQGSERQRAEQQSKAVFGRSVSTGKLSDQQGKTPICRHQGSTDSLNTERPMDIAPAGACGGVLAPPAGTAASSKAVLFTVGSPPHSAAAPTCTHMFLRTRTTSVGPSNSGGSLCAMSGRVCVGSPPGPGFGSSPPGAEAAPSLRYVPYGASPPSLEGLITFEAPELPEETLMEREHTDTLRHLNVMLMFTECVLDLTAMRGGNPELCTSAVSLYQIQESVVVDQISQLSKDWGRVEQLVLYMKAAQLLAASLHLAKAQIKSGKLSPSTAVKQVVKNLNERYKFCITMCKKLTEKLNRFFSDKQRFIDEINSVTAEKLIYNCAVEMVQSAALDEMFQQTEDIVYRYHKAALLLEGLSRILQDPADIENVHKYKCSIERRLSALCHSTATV

[18] = target: Cyclin-dependent kinase 15 (Homo sapiens) (UniProt Q96Q40); experiment: Binding affinity to wild-type human full length PFTAIRE2 (M1 to W384 residues) expressed in bacterial expression system assessed as residual binding level at 1 uM by Kinomescan method relative to control
In short: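 Active-site-directed competition binding panel (KinomeScan) covering 468 kinases. Test agent was screened at 1 μM. The read-out is the remaining kinase signal expressed relative to a DMSO control. Scores above 35%, taken as weak binding, were not reported.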

[19] = target: Mitogen-activated protein kinase kinase kinase 15 (Homo sapiens) (UniProt Q6ZN16); experiment: Binding affinity to wild-type human partial length MAP3K15 (T625 to L932 residues) expressed in mammalian expression system assessed as residual binding level at 1 uM by Kinomescan method relative to control; in short: as §3
[20] = target: Ribosomal protein S6 kinase alpha-4 (Homo sapiens) (UniProt O75676); experiment: Binding affinity to wild-type human partial length C-terminal RPS6KA4 kinase domain 2 (M375 to T705 residues) expressed in mammalian expression system assessed as residual binding level at 1 uM by Kinomescan method relative to control

Chain of Tyrosine-protein kinase Fer (Homo sapiens) (P16591 whole entry, looked up, the tested form may be a part): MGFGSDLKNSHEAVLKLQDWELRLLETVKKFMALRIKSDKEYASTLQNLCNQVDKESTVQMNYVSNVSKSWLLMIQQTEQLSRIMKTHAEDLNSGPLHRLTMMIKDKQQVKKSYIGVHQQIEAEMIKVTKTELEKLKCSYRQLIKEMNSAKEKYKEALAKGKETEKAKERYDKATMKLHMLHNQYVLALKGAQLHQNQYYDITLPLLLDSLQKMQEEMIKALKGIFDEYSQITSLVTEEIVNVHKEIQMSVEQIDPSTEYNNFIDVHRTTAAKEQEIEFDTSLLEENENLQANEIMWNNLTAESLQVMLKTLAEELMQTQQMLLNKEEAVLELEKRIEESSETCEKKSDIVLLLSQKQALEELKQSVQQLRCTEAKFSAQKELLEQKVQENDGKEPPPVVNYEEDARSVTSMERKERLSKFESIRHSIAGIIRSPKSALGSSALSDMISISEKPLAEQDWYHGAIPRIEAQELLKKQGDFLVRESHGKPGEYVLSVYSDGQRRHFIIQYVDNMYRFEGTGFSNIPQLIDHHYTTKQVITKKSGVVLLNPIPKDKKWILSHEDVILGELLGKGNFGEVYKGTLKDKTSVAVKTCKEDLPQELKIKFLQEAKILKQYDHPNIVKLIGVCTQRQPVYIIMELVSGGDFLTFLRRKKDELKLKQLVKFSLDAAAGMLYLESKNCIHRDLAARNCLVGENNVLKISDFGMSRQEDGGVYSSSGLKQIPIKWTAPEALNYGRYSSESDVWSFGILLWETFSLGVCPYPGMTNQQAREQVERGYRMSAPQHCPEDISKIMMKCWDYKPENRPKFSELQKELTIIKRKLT

C=CC(=O)Nc1ccccc1Nc1nc(Nc2ccc(N3CCN(C)CC3)cc2)ncc1C(=O)Nc1c(C)cccc1Cl
Activity [1]: 100%
Activity [2]: 100%
Activity [3]: 99%
Activity [4]: 100%
Activity [5]: 100%
Activity [6]: 48%
Activity [7]: 100%
Activity [8]: 100%
Activity [9]: 98%
Activity [10]: 100%
Activity [11]: 100%
Activity [12]: 100%
Activity [13]: 98%
Activity [14]: 2.8%
Activity [15]: 30%
Activity [16]: 93%
Activity [17]: 100%
Activity [18]: 100%
Activity [19]: 80%
Activity [20]: 100%
